# From ChEMBL document CHEMBL5678815 (Clin Cancer Res, 2017)
# Active and inactive are the calls of the source. No cut-off for these calls is given here.
# Assays:
# Splenocyte [1] = experiment: In vivo inhibition of BCR signaling in female […] mouse assessed as CD69 expression at 2.9 mg/kg, po administered and measured after stimulation with anti-IgM for 18 h by flow cytometry analysis; assay type: functional, organism-based
# Outline: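 Female C57BL/6 mice (5/group/dose) were gavaged orally with vehicle or drug at 0.1–30 mg/kg, and spleens were harvested after 3 h. Splenocytes were stimulated with anti-IgM at 10μg/mL for 18 h at 37°C in 5% CO2, then Fc-blocked and stained for CD19 and CD69, with 7-AAD marking dead cells. CD69 on CD19+ B-cells was read by flow cytometry, acquiring >5,000 gated CD19+ cells.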
# [2] = In vivo inhibition of BCR signaling in female […] mouse assessed as B-cell function at 25 mg/kg, po administered for 24 hrs and measured after stimulation with anti-IgM for 18 h by flow cytometry analysis relative to control; assay type: functional, Splenocyte; design: scale not given: the % may be the effect or the level left
# Outline: (§1)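 Female C57BL/6 mice (5/group) received vehicle or 25 mg/kg drug by oral gavage at time zero, with spleens taken at time points from 3 to 24 h. Splenocytes were stimulated ex vivo with goat anti-mouse IgM at 10μg/mL for 18 h at 37°C in 5% CO2, then Fc-blocked and stained for CD19 plus CD69, CD86 or phospho-S6(S235/236), with 7-AAD to exclude dead cells. Read-out was flow cytometry on >5,000 gated CD19+ cells, compared with vehicle.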
# Splenocyte [3] = experiment: In vivo inhibition of BCR signaling in female […] mouse assessed as change in phospho-S6 expression at 25 mg/kg, po administered and measured after stimulation with anti-IgM for 18 h by flow cytometry analysis; assay type: functional, organism-based; outline: as §1
# Splenocyte [4] = experiment: In vivo inhibition of BCR signaling in female […] mouse assessed as change in CD86 expression at 25 mg/kg, po administered and measured after stimulation with anti-IgM for 18 h by flow cytometry analysis; assay type: functional, organism-based; outline: as §1
structure (smiles),measurement,setting,value
C=CC(=O)N1CCC[C@@H](n2nc(-c3ccc(Oc4ccccc4)cc3)c3c(N)ncnc32)C1 [IBRUTINIB],Activity,Splenocyte [1],Active
same,Activity,[2],~70%
same,Activity,Splenocyte [3],Active
same,Activity,Splenocyte [4],Active
